Measured values of several laboratories.
Compare with care: the assays were run in different laboratories.
Read-out: binding
tspO: tspO (Cereibacter sphaeroides, UniProt Q9RFC8)
PIK3CG: Phosphatidylinositol 4,5-bisphosphate 3-kinase catalytic subunit gamma isoform (PIK3CG, Homo sapiens, UniProt P48736)
CREBBP bromodomain: CREB-binding protein, bromodomain (CREBBP, Homo sapiens, UniProt Q92793)

C=CC1=C(C)C2=Cc3c(C=C)c(C)c4[n]3[Fe]([Cl])[n]3c(c(C)c(CCC(=O)O)c3=CC3=NC(=C4)C(C)=C3CCC(=O)O)=CC1=N2  Kd (tspO; fluorescence): 900 nM
C=CC(=O)N1CCC(C(=O)NCC(=O)N2CCN(c3nc(-c4cnc(N)nc4C(F)F)nc(N4CCOCC4)n3)CC2)CC1  Kd (PIK3CG; competition with immobilised ligand): 1.6 nM
Cn1nnc2ccc(NC(=O)c3cccc(C(=O)O)c3)cc21  Kd (CREBBP bromodomain; competition with immobilised ligand): 17000 nM
CCOc1cc(-c2nncn2C)ccc1Nc1ncc2cc(C)nc(NCC(C)(C)C)c2n1  Kd (Mitogen-activated protein kinase kinase kinase 15 (MAP3K15, Homo sapiens, UniProt Q6ZN16); competition with immobilised ligand): > 10000 nM
CCCc1cc(N=Nc2cc(S(=O)(=O)O)c(C)cc2C)ccc1O  Kd (CREBBP bromodomain; fluorescence): 97000 nM
OC[C@H]1OC(O)[C@H](O)[C@@H](O)[C@@H]1O (some centres unmarked)  Kd (Nucleolar RNA helicase 2 (Homo sapiens, UniProt Q9NR30); MST): 3260 nM
C=CC(=O)N1CCC(C(=O)N(C)CC(=O)N2CCN(c3nc(-c4cnc(N)nc4C(F)F)nc(N4CCOCC4)n3)CC2)CC1  Kd (PIK3CG; competition with immobilised ligand): 9.4 nM
CC1=C(/C=C/C(C)=C/C=C/C(C)=C/C=O)C(C)(C)CCC1  Kd (Cellular retinoic acid-binding protein 2 (CRABP2, Homo sapiens, UniProt P29373, L122E/R133K); fluorescence): 104 nM
Nc1nc2c(ncn2[C@@H]2O[C@H](COP(=O)(O)OP(=O)(O)O)[C@@H](OP(=O)(O)OP(=O)(O)O)[C@H]2O)c(=O)[nH]1  Kd (Dihydrofolate synthase/folylpolyglutamate synthase (Escherichia coli, UniProt P08192); ITC): 130000 nM
Cc1cc2c(NC(=O)c3cccc(C(=O)O)c3)cccc2nn1  Kd (CREBBP bromodomain; competition with immobilised ligand): 1100 nM
C=CC1=C(C)c2cc3[nH]c(cc4nc(cc5[nH]c(cc1n2)c(C)c5CCC(=O)O)C(CCC(=O)O)=C4C)c(C)c3C=C  Kd (tspO; fluorescence): 900 nM
